Glyco luc inh: blocks N-linked glycosylation in D54 reporter cells; D54 ERlucT glycosylation luciferase reporter, 24 h; percent of 100 nM tunicamycin response; reporter increase, % at 12.5 µM; AID 588692; actives 0.23% (n = 360,000);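 active means mean luciferase reporter signal, scaled so untreated is 0 and the glycosylation-blocking control 100, at or above a set limit in every replicate; inconclusive means mean reaches the limit but not every replicate does; inactive means mean below the limit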;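 further: luciferase carries N-glycosylation sites so blocking glycosylation raises the light; 0% = median of neutral control wells and 100% = median of 100 nM tunicamycin wells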
Arrestin-AP2 inh: human beta-arrestin and AP2 interaction inhibition; actives 0.31% (n = 340,000); AID 504490; inhibition, % at 10 µM; FITC-arrestin peptide / GST-AP2 beads, flow cytometry; AP2 beta2 appendage carries R879A mutation;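 active means inhibition above a set limit, near 3 SD of compounds lacking own fluorescence, cut at about 54% in these data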;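 further: plate controls were DMSO wells for no effect and 5 µM unlabelled arrestin peptide for full effect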
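Material – GST-tagged AP2 beta2-adaptin appendage (R879A) on 4 µm glutathione beads · Probe or stimulus – fluorescein-tagged arrestin peptide at 50 nM final · Timing – 12 min plus 1 h, RT · Detection – bead flow cytometry, FITC channel · Read-out basis – inhibition as reduced fluorescein signal on beads, percent · Medium – PBS plus Tween 20 (0.05%) and BSA (0.1%)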
Rtt109 Vps75: C. albicans Rtt109 histone acetyltransferase inhibition | actives 0.16% (n = 330,000) | Q5AAJ8 | inhibition, % at 34.9 µM | purified Rtt109/Vps75, ThioGlo CoA-SH fluorescence, 4 h | AID 540336;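 active means inhibition of at least 50% in every replicate; inconclusive means best replicate reaches 50% inhibition but some replicates fall short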
Target sequence (Q5AAJ8 whole entry, looked up): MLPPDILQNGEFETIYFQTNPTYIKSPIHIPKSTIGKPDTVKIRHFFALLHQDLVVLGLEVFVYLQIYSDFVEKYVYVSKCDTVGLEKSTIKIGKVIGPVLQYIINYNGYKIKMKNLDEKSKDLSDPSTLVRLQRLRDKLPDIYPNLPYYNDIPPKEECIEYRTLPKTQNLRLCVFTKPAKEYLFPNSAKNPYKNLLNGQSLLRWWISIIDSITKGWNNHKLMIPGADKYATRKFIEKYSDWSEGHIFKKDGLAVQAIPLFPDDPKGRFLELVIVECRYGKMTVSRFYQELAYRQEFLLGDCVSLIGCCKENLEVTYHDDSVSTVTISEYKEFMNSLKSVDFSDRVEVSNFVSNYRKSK
PfHsp90 set2: reduces growth (ATP signal) of yeast expressing P. falciparum Hsp90 | S. cerevisiae expressing PfHsp90, BacTiter-Glo ATP, 48 h; yeast lacking PDR1 and PDR3 efflux regulators | actives 0.32% (n = 310,000) | AID 504621 | inhibition, % at 9.4 µM;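 active means every replicate shows inhibition above about 80%, whatever the replicate mean, limit read from the data; inconclusive means mean inhibition reaches the set limit but some replicate falls short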;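 further: 0% = DMSO neutral controls and 100% = 20 µM radicicol positive controls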
PAX8 inh HTS: inhibitors of PAX8 transcriptional activity in RMG-I cells; AID 652154; inhibition, % at 12.6 µM; actives 1.2% (n = 360,000); RMG-I TPO-luciferase reporter, SteadyGlo, 24 h;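 active means mean replicate inhibition at least 60% with every replicate also reaching 60%; inconclusive means only one of the two criteria is met; inactive means mean below 60% and not all replicates reaching 60%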;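 further: luciferase light reporting Pax8 driven TPO promoter activity; plate controls were median of neutral control wells for no effect and mitoxantrone controls for full effect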
HIV Env fusion: blocks HIV Env-driven cell-cell fusion | HeLa-JRFL Env/CEM21 cell fusion, luciferase | inhibition, % at 12.3 µM | actives 1.1% (n = 360,000) | AID 651610;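 active means mean replicate inhibition score of at least 50 and every replicate individually at or above 50; inconclusive means only one of the two criteria met; inactive means mean below 50 and not all replicates reaching 50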;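 further: 0% = plate neutral controls and 100% = maraviroc near 300 nM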
* = called active by the depositor; ? = inconclusive; · = no result given; ! = not confirmed by another sample; [ ] = dose if it differs, or a comment. Shown are actives, neighbours in structure and some others; about 2.3% of the full set was active somewhere.

SMILES	Glyco luc inh	Arrestin-AP2 inh	Rtt109 Vps75	PfHsp90 set2	PAX8 inh HTS	HIV Env fusion
CCc1nc(SCc2ccc(C(=O)OC)o2)n[nH]1	-2	38	7	-5	-6	5
COc1ccc(C)cc1NC(=O)Nc1ccncc1	5	-8	1	13	8	4
CC(=O)n1cc(N(C(=O)CCl)c2ccc([N+](=O)[O-])cc2)c2ccccc21	13	-11	-3	3	19	-37
O=C1C(Cl)=C(N2CCCCCC2)C(=O)N1c1ccccc1	-1	19	1	0	-3	105*
O=C(Nc1ccc(S(=O)(=O)N2CCCCC2)cc1)c1ccc(CN2CCOCC2)cc1	-3	-6	8	-39	·	·
COc1ccc2c3c([nH]c2c1)[C@@H](CO)N(C(=O)Nc1ccc(F)cc1)CC31CCN(S(=O)(=O)c2cccc(F)c2)CC1	·	·	·	·	·	48[16.7 µM]
O=C(C1=C[C@@H](c2ccc3c(c2)OCO3)C[C@@H](OCc2ccc(CO)cc2)O1)N1CCN(Cc2ccccc2)CC1	·	·	·	·	-1	2[16.7 µM]
CCOC(=O)c1ccc(N=c2sc(C(=O)OC)cc(=O)n2Cc2ccco2)cc1	56*	3	-4	-1	12	-38
COc1ccccc1C(=O)Nc1ccc2c(c1)OC[C@H](C)N(C(C)=O)C[C@H](C)[C@H](OC)CN(C)C2=O	·	·	·	·	4	60*[16.7 µM]
CCN(CC)S(=O)(=O)c1ccc(NC(=O)c2ccc(CN3CCOCC3)cc2)cc1	-4	-3	9	19	·	64*
C[C@@H]1CN([C@H](C)CO)C(=O)c2c(c3ccccc3n2C)-c2ccccc2CO[C@@H]1CN(C)S(=O)(=O)c1cccc(C#N)c1	·	·	·	·	18	-32[16.7 µM]
O=C(N/N=C/c1ccc(F)cc1)c1ccccc1	-2	14	2	5	-189	-40
CN(C)CCN(C(=O)CCS(=O)(=O)c1ccccc1)c1nc2c(F)cccc2s1	0	25	-1	14	7	-7
COc1ccc(-c2nc3c(c(SCC(=O)Nc4cccc(O)c4)n2)Cc2c(CO)cnc(C)c2O3)cc1	5	1	-5	26	88*	2
Cn1c(=O)n(C)c2cc(NS(=O)(=O)c3ccc4c(c3)CCCC4)ccc21	37*	18	17	·	·	-10
CCc1ccc2[nH]c(=O)c(CN(CCN(C)C)C(=S)NCc3ccco3)cc2c1	0	38	0	5	-9	3
CCCC#Cc1ccc([C@@H]2[C@H]3CN(S(=O)(=O)c4ccccc4F)CCCCN3[C@H]2CO)cc1	·	·	·	·	95*	·
O=C(CSc1nnc(-c2cccnc2)s1)Nc1ccnc2ccccc12	-3	-4	5	-7	12	55*
O=c1ccc2c([nH]1)CCCCCCCCCC2	-1	14	7	-5	14	56*
CCC(=O)N1C[C@@H](O)COC[C@@H]2O[C@H](CC(=O)NCC3CCCCC3)CC[C@H]21	·	·	·	·	-1	13[16.7 µM]
Cc1ccc(S(=O)(=O)NC2c3cccc4cccc(c34)C2Sc2nc(C)cc(C)n2)cc1 (centres undefined)	-6	2	5	-20	22	98*
CCc1ccc2[nH]c(=O)c(C(c3nnnn3Cc3ccc(OC)cc3)N3CCOCC3)cc2c1 (centres undefined)	1	7	8	10	·	78*
CO[C@@H]1CN(C)C(=O)c2cc(NC(=O)Nc3ccc(Cl)cc3)ccc2OC[C@@H](C)N(C(=O)Nc2c(C)noc2C)C[C@@H]1C	·	·	·	·	3	-23[16.7 µM]
COc1cccc(-c2ccc([C@H]3[C@H]4CN(C(=O)C5CCC5)CC(=O)N4[C@H]3CO)cc2)c1	·	·	·	·	2	·
CCN(CC)S(=O)(=O)c1cccc(S(=O)(=O)c2cccc(S(=O)(=O)N(CC)CC)c2)c1	-3	9	-6	-6	·	79*

Assay outcomes deposited in PubChem by several laboratories.
